Data: publication PMC3983348 (Journal of Medicinal Chemistry, 2014)
Where two headings read alike, the source gives them in different places.

Tests used:
[1] = system: panel of 60 different human cancer cell lines; experiment: NCI-60 five-dose assay, mean graph midpoint; format: cell-based; conditions: mean graph midpoint of growth inhibition, five-dose assay 10^–8 to 10^–4 M
recombinant Top1 = target: T1, recombinant Top1 (Homo sapiens, UniProt P11387); experiment: Top1-mediated DNA cleavage assay; format: biochemical; conditions: compound-induced DNA cleavage, score based on the activity of 1 μM camptothecin
T1 sequence (P11387 1-765): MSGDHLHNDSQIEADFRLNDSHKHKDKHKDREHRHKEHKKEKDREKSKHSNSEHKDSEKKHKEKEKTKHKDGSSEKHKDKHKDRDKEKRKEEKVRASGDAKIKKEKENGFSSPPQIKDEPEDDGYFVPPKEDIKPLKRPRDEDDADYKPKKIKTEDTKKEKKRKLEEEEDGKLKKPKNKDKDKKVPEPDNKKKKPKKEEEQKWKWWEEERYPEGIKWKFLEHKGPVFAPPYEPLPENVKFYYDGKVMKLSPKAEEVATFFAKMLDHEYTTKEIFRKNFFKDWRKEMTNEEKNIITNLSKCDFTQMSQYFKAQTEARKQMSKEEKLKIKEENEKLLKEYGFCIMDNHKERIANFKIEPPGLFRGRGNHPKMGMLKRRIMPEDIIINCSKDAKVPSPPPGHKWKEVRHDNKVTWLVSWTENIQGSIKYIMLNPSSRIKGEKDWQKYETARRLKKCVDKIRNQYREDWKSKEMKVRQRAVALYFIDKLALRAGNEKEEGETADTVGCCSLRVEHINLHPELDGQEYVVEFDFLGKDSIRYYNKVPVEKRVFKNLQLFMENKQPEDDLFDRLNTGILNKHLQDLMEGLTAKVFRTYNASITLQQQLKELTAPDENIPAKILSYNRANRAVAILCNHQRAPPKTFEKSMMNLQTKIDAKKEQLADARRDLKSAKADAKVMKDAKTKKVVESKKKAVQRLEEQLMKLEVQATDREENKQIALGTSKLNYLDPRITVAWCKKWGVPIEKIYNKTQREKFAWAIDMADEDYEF

recombinant TDP1 = recombinant TDP1 (Homo sapiens, UniProt Q9NUW8); experiment: Gel-based assay measuring the inhibition of recombinant TDP1; format: biochemical
recombinant TDP1, sequence (Q9NUW8 whole entry): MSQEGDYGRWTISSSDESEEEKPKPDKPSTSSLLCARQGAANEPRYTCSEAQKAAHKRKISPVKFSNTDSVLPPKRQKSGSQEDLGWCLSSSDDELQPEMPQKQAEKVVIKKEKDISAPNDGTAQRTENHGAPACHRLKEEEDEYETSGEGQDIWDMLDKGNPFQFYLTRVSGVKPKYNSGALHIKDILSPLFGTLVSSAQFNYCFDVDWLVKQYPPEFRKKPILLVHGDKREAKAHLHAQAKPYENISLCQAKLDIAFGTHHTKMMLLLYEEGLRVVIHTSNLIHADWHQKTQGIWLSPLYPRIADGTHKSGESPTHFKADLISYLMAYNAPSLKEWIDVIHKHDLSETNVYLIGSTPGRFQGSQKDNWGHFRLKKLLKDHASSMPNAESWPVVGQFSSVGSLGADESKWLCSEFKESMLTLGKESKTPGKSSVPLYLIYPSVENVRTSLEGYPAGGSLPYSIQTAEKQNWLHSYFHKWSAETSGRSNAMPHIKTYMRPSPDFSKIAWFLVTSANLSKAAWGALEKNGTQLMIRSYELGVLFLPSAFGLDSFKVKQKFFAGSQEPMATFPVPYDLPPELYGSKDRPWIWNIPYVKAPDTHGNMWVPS
Procedure, shortened: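 Gel assay: a 5′-[32P]-labeled single-stranded DNA oligonucleotide with a 3′-phosphotyrosine (N14Y) was incubated with 5 pM recombinant TDP1 and test compound for 15 min at room temperature. Samples were run on 16% denaturing PAGE and quantified by phosphorimager densitometry.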

renal, SN12C = experiment: NCI-60 five-dose assay, SN12C; format: cell-based; conditions: Homo sapiens, read-out: cytotoxicity GI50, renal, SN12C
Procedure, shortened: (§1)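 Run in the National Cancer Institute's NCI-60 human cancer cell panel. Test compounds were first screened in a one-dose assay at 10–5 M, reading growth percent relative to vehicle-treated control.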

melanoma, UACC-62 = experiment: NCI-60 five-dose assay, UACC-62; format: cell-based; conditions: Homo sapiens, UACC-62, read-out: cytotoxicity GI50, melanoma, UACC-62
Procedure, shortened: as §1

[2] = read-out: TDP1 inhibition, score according to IC50

Row | Top1 cleavage (recombinant Top1) | IC50 (recombinant TDP1; [2]) | SMILES | MGM [1] | other results
1 | ++++ | – | COc1cc2c3c(n(C[C@@H](O)[C@@H](O)[C@H](O)CO)c(=O)c2cc1OC)-c1cc2c(cc1C3=O)OCO2 [Compound 57, (2′R,3′R,4′R)-5,6-Dihydro-6-(2′,3′,4′,5′-tetrahydroxypentyl)-2,3-dimethoxy-8,9-methylenedioxy-5,11-dioxo-11H-indeno[1,2-c]isoquinoline] | 2.94 ± 0.52 µM | –
2 | ++++ | – | COc1cc2c3c(n(C[C@@H](O)[C@@H](O)[C@H](O)[C@H](O)CO)c(=O)c2cc1OC)-c1cc2c(cc1C3=O)OCO2 [Compound 61, (2′R,3′R,4′R,5′R)-5,6-Dihydro-6-(2′,3′,4′,5′,6′-pentahydroxyhexyl)-2,3-dimethoxy-8,9-methylenedioxy-5,11-dioxo-11H-indeno[1,2-c]isoquinoline] | – | –
3 | +++ (+++, between 75% and 95% activity) | – | COc1cc2c3c(n(C[C@@H](O)[C@H](O)[C@H](O)CO)c(=O)c2cc1OC)-c1cc2c(cc1C3=O)OCO2 [Compound 55, (2′R,3′S,4′R)-5,6-Dihydro-6-(2′,3′,4′,5′-tetrahydroxypentyl)-2,3-dimethoxy-8,9-methylenedioxy-5,11-dioxo-11H-indeno[1,2-c]isoquinoline] | 5.62 ± 0.18 µM | –
4 | ++++ | 12 to 37 µM | O=C1c2ccccc2-c2c1c1ccc([N+](=O)[O-])cc1c(=O)n2C[C@@H](O)[C@@H](O)[C@H](O)CO [Compound 67, (2′R,3′R,4′R)-5,6-Dihydro-6-(2′,3′,4′,5′-tetrahydroxypentyl)-3-nitro-5,11-dioxo-11H-indeno[1,2-c]isoquinoline] | 1.66 µM | –
5 | ++ (++, between 50% and 75% activity) | 37 to 111 µM | COc1cc2c3c(n(C[C@@H]4O[C@H](CO)[C@@H](O)[C@H](O)[C@H]4O)c(=O)c2cc1OC)-c1cc2c(cc1C3=O)OCO2 [Compound 62] | – | IC50 (recombinant TDP1; read-out: TDP1 IC50): ≥ 12 µM
6 | ++ (++, between 50% and 75% activity) | 12 to 37 µM | O=C1c2ccccc2-c2c1c1ccc([N+](=O)[O-])cc1c(=O)n2C[C@@H]1O[C@H](CO)[C@@H](O)[C@H](O)[C@H]1O [Compound 71] | – | IC50 (recombinant TDP1): ≥ 12 µM
7 | ++++ | 37 to 111 µM | O=C1c2ccccc2-c2c1c1ccc([N+](=O)[O-])cc1c(=O)n2C[C@@H](O)[C@@H](O)[C@H](O)[C@H](O)CO [Compound 70, (2′R,3′R,4′R,5′R)-5,6-Dihydro-6-(2′,3′,4′,5′,6′-pentahydroxyhexyl)-3-nitro-5,11-dioxo-11H-indeno[1,2-c]isoquinoline] | 16.6 µM | –
8 | ++++(+) | 37 to 111 µM | O=C1c2ccccc2-c2c1c1ccc([N+](=O)[O-])cc1c(=O)n2C[C@H](O)[C@@H](O)[C@H](O)CO [Compound 68, (2′S,3′R,4′R)-5,6-Dihydro-6-(2′,3′,4′,5′-tetrahydroxypentyl)-3-nitro-5,11-dioxo-11H-indeno[1,2-c]isoquinoline] | 0.372 ± 0.024 µM | –
9 | +++ (+++, between 75% and 95% activity) | – | COc1cc2c3c(n(C[C@H](O)[C@@H](O)[C@H](O)[C@H](O)CO)c(=O)c2cc1OC)-c1cc2c(cc1C3=O)OCO2 [Compound 60, (2′S,3′R,4′R,5′R)-5,6-Dihydro-6-(2′,3′,4′,5′,6′-pentahydroxyhexyl)-2,3-dimethoxy-8,9-methylenedioxy-5,11-dioxo-11H-indeno[1,2-c]isoquinolone] | – | –
10 | +++ (+++, between 75% and 95% activity) | – | O=C1c2ccccc2-c2c1c1ccc([N+](=O)[O-])cc1c(=O)n2CC(O)CO (stereo not drawn) [Compound 63, (2′RS)-5,6-Dihydro-6-(2′,3′-dihydroxypropyl)-3-nitro-5,11-dioxo-11H-indeno[1,2-c]isoquinoline] | 0.389 ± 0.013 µM | –
11 | ++++ | – | COc1cc2c3c(n(C[C@H](O)CO)c(=O)c2cc1OC)-c1cc2c(cc1C3=O)OCO2 [Compound 53, (2′S)-5,6-Dihydro-6-(2′,3′-dihydroxypropyl)-2,3-dimethoxy-8,9-methylenedioxy-5,11-dioxo-11H-indeno[1,2-c]isoquinoline] | 0.049 ± 0.003 µM | –
12 | ++++ | – | COc1cc2c3c(n(CC(O)CO)c(=O)c2cc1OC)-c1cc2c(cc1C3=O)OCO2 (stereo not drawn) [Compound 52, (2′RS)-5,6-Dihydro-6-(2′,3′-dihydroxypropyl)-2,3-dimethoxy-8,9-methylenedioxy-5,11-dioxo-11H-indeno[1,2-c]isoquinoline] | 0.065 ± 0.011 µM | –
13 | – | 37 to 111 µM | COc1cc2c3c(n(C[C@H](O)[C@H](O)[C@H](O)CO)c(=O)c2cc1OC)-c1cc2c(cc1C3=O)OCO2 [Compound 56, (2′S,3′S,4′R)-5,6-Dihydro-6-(2′,3′,4′,5′-tetrahydroxypentyl)-2,3-dimethoxy-8,9-methylenedioxy-5,11-dioxo-11H-indeno[1,2-c]isoquinoline] | 1.43 ± 0.44 µM | –
14 | ++++ | 37 to 111 µM | O=C1c2ccccc2-c2c1c1ccc([N+](=O)[O-])cc1c(=O)n2C[C@@H](O)[C@H](O)[C@H](O)CO [Compound 65, (2′R,3′S,4′R)-5,6-Dihydro-6-(2′,3′,4′,5′-tetrahydroxypentyl)-3-nitro-5,11-dioxo-11H-indeno[1,2-c]isoquinoline] | 1.58 µM | GI50 (renal, SN12C): 2.69 µM
15 | ++++(+) | – | O=C1c2ccccc2-c2c1c1ccc([N+](=O)[O-])cc1c(=O)n2C[C@H](O)[C@H](O)[C@H](O)CO [Compound 66, (2′S,3′S,4′R)-5,6-Dihydro-6-(2′,3′,4′,5′-tetrahydroxypentyl)-3-nitro-5,11-dioxo-11H-indeno[1,2-c]isoquinoline] | 0.508 ± 0.041 µM | –
16 | ++ (++, between 50% and 75% activity) | 37 to 111 µM | COc1cc2c3c(n(C[C@H](O)[C@@H](O)[C@@H](O)[C@H](O)CO)c(=O)c2cc1OC)-c1cc2c(cc1C3=O)OCO2 [Compound 59, (2′S,3′R,4′S,5′R)-5,6-Dihydro-6-(2′,3′,4′,5′,6′-pentahydroxyhexyl)-2,3-dimethoxy-8,9-methylenedioxy-5,11-dioxo-11H-indeno[1,2-c]isoquinoline] | – | –
17 | +++ (+++, between 75% and 95% activity) | – | O=C1c2ccccc2-c2c1c1ccc([N+](=O)[O-])cc1c(=O)n2C[C@@H](O)CO [Compound 64, (2′R)-5,6-Dihydro-6-(2′,3′-dihydroxypropyl)-3-nitro-5,11-dioxo-11H-indeno[1,2-c]isoquinoline] | 0.332 ± 0.022 µM | –
18 | ++++ | – | COc1cc2c3c(n(C[C@@H](O)CO)c(=O)c2cc1OC)-c1cc2c(cc1C3=O)OCO2 [Compound 54, (2′R)-5,6-Dihydro-6-(2′,3′-dihydroxypropyl)-2,3-dimethoxy-8,9-methylenedioxy-5,11-dioxo-11H-indeno[1,2-c]isoquinoline] | 0.166 ± 0.005 µM | GI50 (melanoma, UACC-62): 0.025 µM
